Only some compounds are listed: those with a hit (about 2.8% of all), similar ones and a draw of the others.
ARFGAP1 inh – rat ARFGAP1 inhibition. inhibition, % at 16.5 µM. AID 651572. 0.26% of 360,000 active. Arfgap1-stimulated ARF1 GTP hydrolysis, GDP FP detection. Q62848;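 active = inhibition above a per-plate limit, mean inhibition of low control wells plus 3 SD, cut at about 25% in these data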;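 note: 0% = DMSO wells with enzyme and 100% = wells lacking Arfgap1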
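Material: rat Arfgap1 catalytic domain, aa 1-136; also added: human ARF1(Δ1-17)-GTP substrate; compound dosing: one concentration, 16.5 µM, DMSO 1.26%; incubation: GTP hydrolysis reaction 2 h at 25 °C; measured by: Tracer-displacement fluorescence polarization with EDTA stop, 620/688 nm; evaluation: % inhibition from polarization; repeats: one replicate per compound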
PAFAH1B3 FP inh – blocks human PAF acetylhydrolase 1B catalytic subunit 3; Q15102; inhibition, % at 3.39 µM; recombinant PAFAH1B3, FP-rhodamine probe, fluorescence polarization; 0.28% of 340,000 active;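 active = inhibition above the screen-wide average of all tested compounds plus 3 SD, cut at about 25% in these data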;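 note: 0% = enzyme with DMSO only and 100% = wells lacking PAFAH1B3 protein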
Target sequence (Q15102 whole entry, looked up): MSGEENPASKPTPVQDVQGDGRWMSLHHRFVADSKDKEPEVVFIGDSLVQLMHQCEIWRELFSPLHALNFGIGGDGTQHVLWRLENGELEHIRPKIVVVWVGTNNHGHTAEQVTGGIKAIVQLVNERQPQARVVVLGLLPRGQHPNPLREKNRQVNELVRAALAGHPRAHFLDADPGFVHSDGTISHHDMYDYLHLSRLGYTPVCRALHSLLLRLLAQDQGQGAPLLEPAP
pPAFAH inh – pPAFAH (human) enzyme inhibition. recombinant pPAFAH, FP-rhodamine probe fluorescence polarization. inhibition, % at 3.39 µM. 1.5% of 330,000 active. AID 463082;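 active = inhibition above the mean inhibition across the screen plus 3 SD, cut at about 25% in these data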;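 note: inhibitors block binding of the rhodamine activity-based probe so polarization drops; 0% = enzyme with DMSO and 100% = wells lacking pPAFAH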
PAFAH2 FP inh – PAFAH2 (human) inhibition; inhibition, % at 3.39 µM; AID 492956; Q99487; 0.99% of 340,000 active; recombinant PAFAH2, FP-rhodamine activity probe, fluorescence polarization;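 active = inhibition above the mean over all tested compounds plus 3 SD, cut at about 30% in these data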;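 note: inhibitors block probe labeling of enzyme so polarization drops; 0% = enzyme with DMSO and 100% = wells lacking PAFAH2 protein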
ASAP1 GAP inh – inhibitors of human ASAP1 ArfGAP activity. Q9ULH1. ASAP1-stimulated ARF1 GTP hydrolysis, GDP FP detection. inhibition, % at 16.5 µM. 0.19% of 360,000 active. AID 624377; in the data active = inhibition above about 25%;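 note: 0% = vehicle with enzyme and substrate and 100% = no enzyme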
Target sequence (Q9ULH1 325-724 limits assumed): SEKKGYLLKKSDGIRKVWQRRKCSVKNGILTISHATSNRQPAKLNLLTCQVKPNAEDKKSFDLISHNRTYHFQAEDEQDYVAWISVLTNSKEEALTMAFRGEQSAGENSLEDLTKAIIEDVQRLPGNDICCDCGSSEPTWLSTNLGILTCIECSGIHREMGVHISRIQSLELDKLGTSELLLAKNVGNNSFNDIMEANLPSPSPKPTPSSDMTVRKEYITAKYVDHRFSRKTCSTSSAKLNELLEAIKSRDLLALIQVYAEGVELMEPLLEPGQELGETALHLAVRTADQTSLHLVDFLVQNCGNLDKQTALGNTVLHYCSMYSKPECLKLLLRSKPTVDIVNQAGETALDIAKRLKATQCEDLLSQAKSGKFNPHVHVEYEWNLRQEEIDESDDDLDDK
PAFAH1B2 inh – PAFAH1B2 (human) inhibition; 1.2% of 340,000 active; inhibition, % at 3.39 µM; AID 492953; recombinant PAFAH1B2, FP-rhodamine activity probe, fluorescence polarization; P68402;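 active = inhibition above the mean of all tested compounds plus 3 SD, cut at about 24% in these data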;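 note: 0% = enzyme with DMSO and 100% = wells lacking PAFAH1B2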
An asterisk follows results filed as active; x = not tested or not shown; + = active, no number.

SMILES | ARFGAP1 inh | PAFAH1B3 FP inh | pPAFAH inh | PAFAH2 FP inh | ASAP1 GAP inh | PAFAH1B2 inh
COc1cc(Cl)c(C)cc1NC(=O)CSc1ccc(C)cc1 | x | 3 | 0 | -4 | x | 34*
O=C(c1ccccc1)N1CCN(C(=O)c2nn3c(C(F)(F)F)cc(-c4ccco4)nc3c2Br)CC1 | 2 | 9 | 34* | 13 | -10 | 4
CCOC(=O)c1ccc2c(c1)C1C=CCC1C(C(=O)O)N2 (stereo unspecified) | x | x | 83* | x | x | x
CCCNC(=O)COC(=O)c1ccc(-c2ccccc2)cc1 | 5 | -1 | 25* | 60* | 0 | -1
O=C(Nc1c(-c2ccccc2)[nH][nH]c1=O)c1ccc(Br)cc1 | 2 | x | x | x | 0 | x
COc1ccc([N+](=O)[O-])cc1N(CC(=O)NCCSc1ccc(C)cc1)S(C)(=O)=O | -3 | 4 | -7 | 8 | 6 | 31*
O=S(=O)(Nc1ccc2c(c1)nc1n2CCN(Cc2ccccc2)C1)c1ccccc1 | 4 | -8 | 26* | 8 | -7 | 8
COc1ccc(Nc2nc(N)c(C(=O)c3ccc(OC)cc3)s2)cc1 | 1 | -19 | 26* | 6 | 0 | 6
CSCC[C@H](NC(=O)c1cc2c([nH]c3ccccc32)c(-c2ccccc2)n1)C(=O)O | 1 | 6 | 2 | 1 | 2 | 7
CC1CCN(S(=O)(=O)c2ccc(NC(=O)CSc3nnnn3C)cc2)CC1 | 3 | 0 | 2 | -4 | -2 | 42*
CC(=O)Nc1ccc(NS(=O)(=O)c2cc(-c3cnc(C4CC4)o3)ccc2C)cc1 | -17 | 6 | 0 | 6 | 6 | 4
N/C(=N\OC(=O)CCCc1ccccc1)c1cccc([N+](=O)[O-])c1 | 1 | 4 | 1 | -4 | -4 | 26*
CCN1CCN(Cc2ccc(NC(=O)c3cc(NC(=O)c4cc(-c5ccc(OC)cc5)n[nH]4)cc(OC)c3)cc2C(F)(F)F)CC1 | 31* | -89 | -45 | -100 | 26* | -44
CC1(Oc2ccc(CC#N)cc2)CCN(Cc2ccc(-n3ccnc3)cc2)C1 (stereo unspecified) | -5 | x | x | x | 5 | x
O=C(O)c1cccc(-n2cccc2/C=C/[N+](=O)[O-])c1 | -6 | 19 | 29* | 25 | 10 | 6
Cc1nc(S/C(=C\c2ccc(OCc3ccccc3Cl)cc2)C(=O)O)n[nH]1 | -12 | 7 | 19 | 27 | 1 | 17
Cc1ccc(NS(=O)(=O)c2ccc3[nH]c(=O)[nH]c3c2)c(C)c1 | 13 | -2 | 28* | -5 | -5 | -5
O=C1CCC/C(=N/Nc2ccc(Cl)cc2)C1 | 5 | 4 | 27* | -2 | 0 | 3
Cc1ccc(S(=O)(=O)/N=C2\SC(CC(=O)Nc3ccc(F)cc3)C(=O)N2c2ccccc2)cc1 (stereo unspecified) | -12 | -1 | 3 | -5 | 5 | 32*
COC(=O)[C@H](CCSC)NC(=O)Cn1cnc2c(SC)nc(N)nc21 | 0 | -1 | 3 | 1 | 10 | 1
Cc1ccc(S(=O)(=O)NCCS(=O)(=O)N2CCN(c3ccc(F)cc3)CC2)cc1 | 11 | 12 | 8 | 1 | 7 | 11
O=C(O)C/C(=C\c1ccc(N2CCOCC2)c([N+](=O)[O-])c1)c1nc2ccccc2s1 | 0 | -7 | 26* | 12 | 6 | 4
CCCCCCOC(=O)CCn1[nH]c(=O)c2ccccc2c1=O | -18 | -11 | 6 | 2 | 8 | 3
CCOC(=O)c1ccc(/C=C2\c3ccccc3C(=O)N2c2ccccc2)cc1F | 12 | -10 | 3 | -1 | 8 | -1
COc1cccc(C(=O)NC2CCN(CC(=O)Nc3ccccc3Cl)CC2)c1 | -7 | 1 | 4 | 10 | -6 | 3
SMILES | ARFGAP1 inh | PAFAH1B3 FP inh | pPAFAH inh | PAFAH2 FP inh | ASAP1 GAP inh | PAFAH1B2 inh
Cc1c(C(=O)OCC(=O)N2CC(C)CC(C)C2)oc2ccccc12 (stereo unspecified) | 5 | -4 | 11 | 0 | -3 | 4
CC1CCCCN1C(=O)CCn1c(=O)oc2ccccc21 (stereo unspecified) | -9 | 8 | 7 | 10 | 4 | -2
Cc1ccc(OCC(COCc2ccccc2)NC(C)C)cc1 (stereo unspecified) | 1 | 1 | 4 | 4 | 9 | 5
CN1CCCCC(NC(=O)c2ccc(C#N)cc2)C1=O (stereo unspecified) | 0 | x | x | x | 0 | x
COc1cc(/C=C2\SC(=S)N(CCCCC(=O)O)C2=O)ccc1OS(=O)(=O)c1ccc(C)cc1 | 0 | 3 | 13 | 9 | 8 | 30*
CCCc1nc2ccccc2c(C(=O)OCC(=O)Nc2ccc(S(=O)(=O)N3CCOCC3)cc2)c1CC | 9 | -52 | -23 | -54 | 4 | -25
O=C(c1ccco1)N1CCN(S(=O)(=O)c2cc(Cl)ccc2Cl)CC1 | 9 | 11 | 4 | -2 | 4 | 7
CC(CN1CCN(CCOCCO)CC1)CN1c2ccccc2Sc2ccc(Cl)cc21 (stereo unspecified) | -8 | x | x | x | 0 | x
Cc1ccc(S(=O)(=O)Nc2cccc(-n3cnnn3)c2)cc1 | 2 | 7 | 9 | 0 | 6 | 6
COc1ccccc1Cn1c(=S)[nH]c2cc(C(=O)NCCN(C)C)ccc2c1=O | -5 | 14 | 5 | -2 | -1 | 6
CC1(Cc2ccc(F)cc2)C(=O)Nc2ccc(-c3cccnc3)cc21 (stereo unspecified) | 13 | x | x | x | -4 | x
Cc1ccsc1C(=O)OCC(=O)NCc1cccs1 | 8 | x | x | x | 0 | x
O=C(O)C(Cc1c[nH]c2ccccc12)NS(=O)(=O)c1ccccc1 (stereo unspecified) | -2 | 0 | 2 | 2 | 1 | 24*
COc1cc2c(cc1NC(=O)C(C)NCc1ccccc1)oc1ccccc12 (stereo unspecified) | -1 | 6 | 26* | -7 | -9 | 0
O=C(CSCc1ccccc1)NNC(=S)Nc1cccc(Cl)c1Cl | -1 | 10 | 32* | 29 | 1 | 17
O=C(O)CN1C(=O)/C(=C\c2cccc(OCc3ccc(F)cc3)c2)SC1=S | -3 | 15 | x | 5 | 1 | 28*
N#CC1=C(N)C2=CCCC[C@H]2[C@H](c2ccc(Br)cc2)C1(C#N)C#N | x | -5 | 28* | -1 | x | 10
Brc1cccc(-c2nc3c4ccccc4ccn3c2CC2CCCCC2)c1 | 0 | x | x | x | 0 | x
CCOc1cc(OCC)cc(C(=O)N2CCC[C@H]2C(=O)N2CCC[C@H]2C(=O)NCc2cccc(OC)c2)c1 | -3 | x | x | x | 1 | x
N#Cc1c(N)nc2c3c(sc(=N)c2c1N)NC(=O)CC3c1c(F)cccc1Cl (stereo unspecified) | -1 | 2 | 27* | 4 | 3 | -17
CN(C(=O)COC(=O)C12CC3CC(CC(Cl)(C3)C1)C2)C1(C#N)CCCCC1 | 3 | 5 | -4 | 6 | 1 | 24*
